Most compounds without a hit are left out; they make up all but 2.5% or so of the library.
TbMetRS inhib: Trypanosoma brucei MetRS inhibition | purified T. brucei MetRS, ATP depletion, Kinase-Glo luminescence | inhibition, % at 11.9 µM | 360,000 tested, 0.4% active;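 active = inhibition above a per-plate cutoff of the control wells' mean inhibition plus 3 SD, cut at about 5.5% in these data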
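Measured by: Kinase-Glo luciferase luminescence reporting remaining unconsumed ATP. Material: purified T. brucei MetRS enzyme. Doses: 11.9 µM compound single dose, 0.9% DMSO. Medium: HEPES buffer containing pyrophosphatase, BSA, spermine, DTT. Times: 15 min preincubation, 2 h reaction, all 25 °C. Reagent: methionine, ATP and bulk E. coli tRNA.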
MC4R antagonist: antagonists of human melanocortin 4 receptor (MC4R); P32245; MC4R-expressing cells, MTII-stimulated cAMP, LANCE TR-FRET; inhibition, % at 6.5 µM; 360,000 tested, 0.48% active; AID 540295;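 active = inhibition above its plate's cutoff, the mean of tested wells on that plate plus 3 SD, cut at about 29% in these data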
Target sequence (P32245 whole entry, looked up): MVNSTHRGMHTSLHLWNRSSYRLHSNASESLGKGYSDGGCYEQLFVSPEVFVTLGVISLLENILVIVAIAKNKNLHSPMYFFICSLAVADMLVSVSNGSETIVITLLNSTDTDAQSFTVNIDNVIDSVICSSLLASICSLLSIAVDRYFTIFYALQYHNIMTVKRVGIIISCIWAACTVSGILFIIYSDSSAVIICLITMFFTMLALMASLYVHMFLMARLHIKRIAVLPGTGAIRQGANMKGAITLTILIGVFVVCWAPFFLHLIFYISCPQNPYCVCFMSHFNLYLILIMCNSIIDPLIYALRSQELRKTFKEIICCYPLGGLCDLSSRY
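Assay system: U2OS-MC4R stable cell line; Also added: Melanotan II; Technique: Eu-cAMP/anti-cAMP TR-FRET, emission 671 nm; Times: 30-min compound, 1-h challenge, 1-h detection, room temperature.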
Bfl-1 A1 inh: inhibitors of the anti-apoptotic protein A1, read as caspase activation. MEF A1-2A-BIM cells, Caspase-Glo 3/7 luminescence, 3 h; percent of clofoctol response, vehicle zero. caspase activation, % (no concentration beside the values). 330,000 tested, 0.066% active;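 active = over half of replicate activation scores above 10%, or exactly half above 10 with the replicate mean above 10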
NALP1 inh: inhibitors of NALP1 inflammasome in yeast; S. cerevisiae NALP1/ASC/caspase-1 growth, X-gal OD620, 72 h; inhibition, % at 10 µM; 280,000 tested, 0.61% active; in the data active = inhibition mostly above about 24%, no sharp cut-off; inactive = mostly below about 32%
NLRP3 yeast inh: blocks the NALP3 inflammasome reconstituted in yeast; Yeast reconstituted NLRP3/ASC/caspase-1, beta-gal luminescence, 24 h; inhibition, % at 10 µM; 330,000 tested, 0.39% active; AID 2825;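 active = inhibition of 50% or more; inactive = inhibition below 50%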
MC4R ag barr: activates human MC4R beta-arrestin recruitment; U2OS MC4R beta-arrestin complementation, luminescence; percent of melanotan II response, DMSO zero; 360,000 tested, 0.98% active; activation, % at 8.9 µM;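 active = activation above a per-plate cutoff, the mean activation of sample wells on that plate plus 3 SD, cut at about 8% in these data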
NALP3 yeast conf: NALP3 inhibition confirmation in yeast | inhibition, % at 10 µM | AID 435006 | yeast expressing human NALP3, luminescence | shares compounds with NLRP3 yeast inh | 1,300 tested, 81% active; in the data active = inhibition above about 48%
Casp1 ASC ctr: counter-screen for NALP3 inhibitors: yeast caspase-1-ASC. shares compounds with NLRP3 yeast inh. yeast expressing Caspase-1-ASC, luminescence counter screen. inhibition, % at 10 µM. 1,000 tested, 66% active
NALP3 retest: yeast NALP3 inhibition, confirmed on retest; shares compounds with NLRP3 yeast inh; yeast expressing human NALP3, luminescence read-out; inhibition, % at 10 µM; 1,000 tested, 53% active; AID 488794
Each line names hits and unclear results; the compound was inactive in the other large screens (follow-up assays come after a bar, where shown). Rule as the data show it, unless noted: active = inhibition above about 50%; inactive = the rest.

CC(C)(C)c1ccc(OCCC(=O)Nc2cccc(S(=O)(=O)NC3=NCCCCC3)c2)cc1	none (no result: Bfl-1 A1 inh, NALP1 inh)
COc1ccc(-c2ccc(SCC(=O)NCc3ccco3)nn2)cc1	none | NALP3 yeast conf inactive
COc1ccc(C)cc1NC(=O)c1cc2ccccc2o1	none
O=C(O)CCCC(=O)Nc1cccc(-c2nc3ccccc3[nH]2)c1	none
CN=C1S/C(=C\c2ccc(O)c(Br)c2)C(=O)N1C	NLRP3 yeast inh 68.0 | NALP3 yeast conf 84.2 | Casp1 ASC ctr 78.2 | NALP3 retest 71.8
Cc1ccc(S(=O)(=O)N2CCN(C(=O)N3CCCCC3)CC2)c(C)c1	none (no result: Bfl-1 A1 inh, NALP1 inh, NLRP3 yeast inh)
Cc1ccc(NC(=O)CCn2cccc2)cc1C	NLRP3 yeast inh 58.7 | NALP3 yeast conf 74.0 | Casp1 ASC ctr inactive | NALP3 retest inactive
COc1ccc(C(=O)CC(=O)Nc2ccc([N+](=O)[O-])cc2)cc1	NLRP3 yeast inh 67.0 | NALP3 yeast conf 74.8 | Casp1 ASC ctr 77.7 | NALP3 retest 82.5
CCOC(=O)C1(C)CCN1C(=O)c1cc(-c2ccc(Cl)cc2)oc1C (centres undefined)	none (no result: Bfl-1 A1 inh, NALP1 inh, NLRP3 yeast inh)
COc1ccc(C(CNC(=O)Nc2ccccc2)N2CCN(C)CC2)cc1 (centres undefined)	none
CC(C)NC(=O)N(C)C[C@@H]1OCc2cnnn2CCCC(=O)N([C@H](C)CO)C[C@@H]1C	none (no result: Bfl-1 A1 inh, NALP1 inh, NLRP3 yeast inh)
Cc1ccc(C(=O)Nc2scc(-c3ccccc3)c2C(=O)O)cc1	NLRP3 yeast inh 79 (no result: NALP1 inh) | NALP3 yeast conf 78 | Casp1 ASC ctr 86 | NALP3 retest 82
COc1ccc(C(=O)COC(=O)c2ccccc2O)c(OC)c1	none (no result: NALP1 inh)
O=[N+]([O-])c1cc([N+](=O)[O-])c2cc(-c3cccnc3)[nH]c2c1	none (no result: NALP1 inh)
COC(=O)c1ccccc1S(=O)(=O)NNC(=O)C12CC3CC(CC(C3)C1)C2	none (no result: NALP1 inh)
Cc1ccc(-c2nc(CNC(=O)c3cc(C)on3)cs2)cc1	NLRP3 yeast inh 66 | NALP3 yeast conf 75 | Casp1 ASC ctr 68 | NALP3 retest 54
CN1CCN(c2ccc(NC(=O)c3cccc(OCc4ccccc4)c3)cc2)CC1	NALP1 inh 31.3, NLRP3 yeast inh 50.0 | NALP3 yeast conf 55.2 | Casp1 ASC ctr inactive | NALP3 retest inactive
CCN(CC(=O)Nc1ccccc1C(F)(F)F)C(=O)c1ccc(N2CCCC2=O)cc1	none (no result: NALP1 inh)
O=C(Nc1ccc2oc(=O)ccc2c1)c1cc2ccccc2o1	none
NCCc1nnc(SCc2ccccc2)o1	NLRP3 yeast inh 61 | NALP3 yeast conf 75 | Casp1 ASC ctr 61 | NALP3 retest 61
O=C(Nc1ccc2c(c1)OCCO2)c1cc2ccccc2o1	NLRP3 yeast inh 52.6 | NALP3 yeast conf 68.7 | Casp1 ASC ctr 63.3 | NALP3 retest 73.0
Cc1cccc(OCC(=O)NCC(=O)N/N=C/c2cc(Br)cc(Br)c2O)c1	none
O=S(=O)(NC1CC2CCC1C2)c1ccc(Br)s1 (centres undefined)	NLRP3 yeast inh 50.4 | NALP3 yeast conf 62.7 | Casp1 ASC ctr 59.4 | NALP3 retest inactive
CC(=O)N(C(C)=O)c1ccc2c(c1)OCCO2	none (no result: Bfl-1 A1 inh, NALP1 inh, NLRP3 yeast inh)
Cc1[nH]c2c(C)cccc2c1CCNC(=O)C1CCCCC1C(=O)OCC(F)(F)F (centres undefined)	NLRP3 yeast inh 72.2 | NALP3 yeast conf inactive
COc1cccc(NC(=O)c2cccs2)c1	NLRP3 yeast inh 68.1 | NALP3 yeast conf 81.4 | Casp1 ASC ctr 71.3 | NALP3 retest 56.5
O=C(Nc1cccc(-c2nc3cccnc3s2)c1)c1cccnc1Cl	none (no result: NALP1 inh)
COc1ccc(C)cc1NC(=O)CSCc1cc(=O)n2c(C)csc2n1	none (no result: Bfl-1 A1 inh, NALP1 inh)
COc1ccc(-c2cc(=O)c3ccccc3s2)cc1	NLRP3 yeast inh 66 | NALP3 yeast conf 66 | Casp1 ASC ctr 54 | NALP3 retest 66
N#Cc1nc(COc2ccccc2)oc1N1CCCCC1	NLRP3 yeast inh 62 | NALP3 yeast conf 70 | Casp1 ASC ctr 60 | NALP3 retest inactive
COc1ccc(C(NC(=O)c2cc(OC)ccc2OC)c2ccccc2)cc1 (centres undefined)	none
COc1ccc(-c2csc(NC(=O)c3ccccc3F)c2C(=O)O)cc1	NLRP3 yeast inh 81 | NALP3 yeast conf 94 | Casp1 ASC ctr 91 | NALP3 retest 81
O=S(=O)(Nc1ccc(N=Nc2ccccc2)cc1)c1ccccc1	NLRP3 yeast inh 58.8, MC4R ag barr 8.3 | NALP3 yeast conf inactive
CCOc1ccc(-n2c(-c3ccccc3)c[nH]c2=S)cc1	NLRP3 yeast inh 58.8 | NALP3 yeast conf 58.2 | Casp1 ASC ctr inactive | NALP3 retest inactive
COc1ccc(CC(N)c2csc(NC(=O)NCCc3ccccc3)n2)cc1 (centres undefined)	none (no result: Bfl-1 A1 inh, NALP1 inh, NLRP3 yeast inh)
NNC(=O)c1ccc2nc(-c3ccc(Br)cc3)cn2c1	NALP1 inh 38.9, NLRP3 yeast inh 52.7 | NALP3 yeast conf 70.2
COc1ccccc1C(=O)Nc1nc2ccccc2[nH]1	NLRP3 yeast inh 60 | NALP3 yeast conf 78 | Casp1 ASC ctr 79 | NALP3 retest inactive
CC(C)C/C=C1\CCc2c([nH]c3ccccc23)C1=O	none
CC(C)CCNC(=O)c1cccc(C(=O)NCCC(C)C)c1	none
Oc1c(Br)cc(Br)cc1/C=N/NC(=S)N[C@H]1CC2C=CC1C2 (some centres undefined)	none
Cc1c(C(=O)Nc2nc3ccccc3[nH]2)oc2ccccc12	NLRP3 yeast inh 61 | NALP3 yeast conf inactive
Cc1ccc(-c2c[nH]c(=S)n2-c2ccccc2)cc1	NLRP3 yeast inh 61.0 | NALP3 yeast conf inactive | Casp1 ASC ctr inactive | NALP3 retest inactive
CCCCc1cc(O)c(CCCC)c(O)c1	NLRP3 yeast inh 51.4 | NALP3 yeast conf 61.9 | Casp1 ASC ctr inactive | NALP3 retest inactive
N#C/C(=N\Nc1ccc(Cl)cc1)C(=O)c1ccccc1	NLRP3 yeast inh 55 | NALP3 yeast conf 59 | Casp1 ASC ctr 73 | NALP3 retest 84
Cc1ccc(NC(=O)c2ncn(CCCN[C@H](C)c3cccc4ccccc34)n2)cc1C	none (no result: Bfl-1 A1 inh, NALP1 inh, NLRP3 yeast inh)
N#C/C(=C\c1c(Cl)cccc1Cl)c1nc2ccccc2[nH]1	none

Source: PubChem
